Our source for the Activity values is ChEMBL document CHEMBL4680173 (Eur J Med Chem, 2020).

Activity calls are given as the source filed them. The calls are words filed in the database; no cut-off is given here.

Data set [1] can be described thus: Toxicity in BALB/c nude mouse xenografted with human SK-OV-3 cells assessed as organ related toxicity on spleen morphology at 20 mg/kg, iv once a week for 3 weeks by H and E staining-based […]. In kind it is organism-based. As to conditions: in vivo, 504 h. The method, boiled down: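 Female BALB/c nude mice, five weeks old, given subcutaneous dorsal implants of 1.0×10^7 SK-OV-3 cells in sterile PBS. Dosing began once tumors reached 100-150 mm³ (day 18): tail-vein injection in 5% dextrose vehicle, once weekly for three weeks. Vehicle controls included. Organs taken at sacrifice; paraffin sections stained with Harris hematoxylin then eosin-phloxine for 1 min, and imaged microscopically.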

Data set [2] has as its system SK-OV-3. Briefly: Induction of apoptosis in human SK-OV-3 cells assessed as increase in reactive oxygen species production at 10 uM measured after 24 hrs incubation by DCFH-DA staining based flow cytometric analysis (reference value: 2.63%). Format: functional.
Data set [3] deals with SK-OV-3. Briefly: Induction of apoptosis in human SK-OV-3 cells assessed as necrotic cells at 10 uM incubated for 24 hrs by AnnexinV-FITC and propidium iodide staining based flow cytometry analysis (reference value: 1.14%). Format: functional.
Data set [4] has as its system SK-OV-3. Briefly: Induction of apoptosis in human SK-OV-3 cells assessed as live and dead cells at 10 uM measured after 24 hrs by calcein AM/PI double staining-based fluorescence microscopy. Format: functional, cell-based. In short, it runs like this: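 Washed twice with ice-cold PBS, then stained with calcein AM (live, green) and PI (dead, red) for 30 min and imaged by fluorescence microscopy.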

On to `CCOP(=O)(OCC)C(Nc1ccc(CCCC(=O)OC2(CC)C(=O)OCc3c2cc2n(c3=O)Cc3c-2nc2ccc(OC(=O)N4CCC(N5CCCCC5)CC4)cc2c3CC)cc1)c1ccc(F)cc1` (centres undefined), for which the Activity result is recorded as “Non-Toxic” in data set [1], 37.49% in data set [2] and 3.44% in data set [3]. Besides, the result in data set [4] was Active.
